≈ marks a conversion by molar mass, not a printed value.
Legend:
Saccharomyces cerevisiae [1] = assay: Antifungal activity against Saccharomyces cerevisiae, activity expressed as inhibitory zone (mm, diameter); assay type: functional
Outline: (§1)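 Yeast grown in Sabouraud's dextrose broth, 24-h culture seeded 1:100 into agar; paper disks carrying 0.05 mg drug (from 1 mg/mL stock in Me2SO-EtOH 1:9); 37 °C, read after 48 h as zone diameter (mm).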

Epidermophyton floccosum [2] = assay: Antifungal activity against Epidermophyton floccosum, activity expressed as minimum inhibitory concentration ([…]); assay type: functional
Actinomyces israelii = assay: Antibacterial activity against Actinomyces israelii, activity expressed as inhibitory zone (mm, diameter); assay type: functional
Outline: (§2)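 Agar diffusion: disks loaded with 0.05 mg drug (stock 1 mg/mL in Me2SO-EtOH 1:9) on brain-heart infusion agar seeded 1:100 with 48-h anaerobe culture grown in thioglycolate broth; incubated anaerobically at 37 °C for 24 h; zone diameter measured in mm.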

Trichophyton benhamiae [3] = assay: Antifungal activity against Trichophyton mentagrophytes, activity expressed as inhibitory zone (mm, diameter); assay type: functional, Arthroderma benhamiae
Outline: (§3)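 Dermatophytes grown in Sabouraud's dextrose broth, 4-5 day cultures seeded 1:100 into agar; disks with 0.05 mg drug (1 mg/mL stock, Me2SO-EtOH 1:9); grown and tested at 28 °C, zone diameter (mm) read after 48 h.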

Epidermophyton floccosum [4] = assay: Antifungal activity against Epidermophyton floccosum, activity expressed as inhibitory zone (mm, diameter); assay type: functional; outline: as §3
Trichomonas vaginalis [5] = assay: Antiprotozoal activity measured as the conc for<[…]% inhibition of Trichomonas vaginalis; assay type: functional, organism-based
Trichophyton benhamiae [6] = assay: Antifungal activity against Trichophyton mentagrophytes, activity expressed as minimum inhibitory concentration ([…]).; assay type: functional, Arthroderma benhamiae
Streptococcus pyogenes = assay: Antibacterial activity against Streptococcus pyogenes C, activity expressed as inhibitory zone (mm, diameter); assay type: functional; outline: as §2
Cutibacterium acnes [7] = assay: Antibacterial activity against Propionibacterium acnes, activity expressed as inhibitory zone (mm, diameter); QA is questionable activity; assay type: functional, organism-based; outline: as §2
Candida albicans [8] = assay: Antifungal activity against Candida albicans, activity expressed as […] inhibitory zone (mm, diameter); assay type: functional; outline: as §1
Trichomonas vaginalis [9] = assay: Antiprotozoal activity measured as the conc for <[…]% inhibition of Trichomonas vaginalis; assay type: functional, organism-based
Clostridium novyi = assay: Antibacterial activity against Clostridium novyi, activity expressed as inhibitory zone (mm, diameter); assay type: functional; outline: as §2
Candida albicans [10] = assay: Antifungal activity against Candida albicans, activity expressed as minimum inhibitory concentration ([…]); assay type: functional
Tritrichomonas suis [11] = assay: Antiprotozoal activity measured as the conc for < […]% inhibition of Trichomonas foetus; assay type: functional, organism-based
Bacteroides fragilis = assay: Antibacterial activity against Bacteroides fragilis, activity expressed as […] inhibitory zone (mm, diameter); assay type: functional
Outline: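 Agar diffusion vs B. fragilis grown in thioglycolate broth: 0.05 mg drug per paper disk (stock 1 mg/mL, Me2SO-EtOH 1:9), brain-heart infusion agar seeded with 48-h culture at 1:100, anaerobic 37 °C, 24 h; zone diameter in mm.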

Saccharomyces cerevisiae [12] = assay: Antifungal activity against Saccharomyces cerevisiae, activity expressed as minimum inhibitory concentration ([…]).; assay type: functional
Tritrichomonas suis [13] = assay: Antiprotozoal activity measured as the conc for <[…]% inhibition of Trichomonas foetus; assay type: functional, organism-based
Cutibacterium acnes [14] = assay: Antibacterial activity against Propionibacterium acnes, activity expressed as inhibitory zone (mm, diameter); assay type: functional; outline: as §2
Entamoeba histolytica [15] = assay: Antiprotozoal activity measured as the conc for <[…]% inhibition of Entamoeba histolytica; assay type: functional, organism-based
Saccharomyces cerevisiae [16] = assay: Antifungal activity against Saccharomyces cerevisiae, activity expressed as minimum inhibitory concentration (ug/mL).; assay type: functional
Trichomonas vaginalis [17] = assay: Antiprotozoal activity measured as the conc for 100% inhibition of Trichomonas vaginalis; assay type: functional, organism-based
Outline: (§4)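 Protozoa grown 48 h (T. vaginalis in TYM 721, T. foetus in TYM 359, E. histolytica J 190 in modified Boeck Drbohlav medium, 37 °C) and pooled; 0.6 × 10^6 organisms into 10-mL tubes with drug 32 to 0.06 µg/mL, 48 h; inhibition scored microscopically against untreated controls as 100, >95, 95-25 or <25%.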

Epidermophyton floccosum [18] = assay: Antifungal activity against Epidermophyton floccosum, activity expressed as minimum inhibitory concentration (ug/mL); assay type: functional
Candida albicans [19] = assay: Antifungal activity against Candida albicans, activity expressed as minimum inhibitory concentration (ug/mL); assay type: functional
Outline: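 Tube dilution in Sabouraud's dextrose broth (ca. 3 mL/tube) at 37 °C; inoculum from 24-h yeast culture, 1:1000 in saline. Drug dissolved in Me2SO-EtOH (1:9), stock 3.2 mg/mL; twofold serial dilutions 32 to 0.06 µg/mL. Read after 48 h; MIC = lowest concentration with no visible growth.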

Trichomonas vaginalis [20] = assay: Antiprotozoal activity measured as the conc for 95-[…]% inhibition of Trichomonas vaginalis; assay type: functional, organism-based
Entamoeba histolytica [21] = assay: Antiprotozoal activity measured as the conc for 100% inhibition of Entamoeba histolytica; assay type: functional, organism-based
Outline: (§5)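 E. histolytica (J 190) grown 48 h at 37 °C in modified Boeck Drbohlav medium, pooled; 0.6 × 10^6 organisms inoculated into 10 mL medium with drug at 32 to 0.06 µg/mL, incubated 48 h.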

Trichophyton benhamiae [22] = assay: Antifungal activity against Trichophyton mentagrophytes, activity expressed as minimum inhibitory concentration (ug/mL).; assay type: functional, Arthroderma benhamiae
Trichomonas vaginalis [23] = assay: Antiprotozoal activity measured as the conc for >95% inhibition of Trichomonas vaginalis; assay type: functional, organism-based; outline: as §4
Tritrichomonas suis [24] = assay: Antiprotozoal activity measured as the conc for 100% inhibition of Trichomonas foetus; assay type: functional, organism-based; outline: as §4
Tritrichomonas suis [25] = assay: Antiprotozoal activity measured as the conc for 95-[…]% inhibition of Trichomonas foetus; assay type: functional, organism-based
Entamoeba histolytica [26] = assay: Antiprotozoal activity measured as the conc for >95% inhibition of Entamoeba histolytica; assay type: functional, organism-based; outline: as §5
Tritrichomonas suis [27] = assay: Antiprotozoal activity measured as the conc for >95% inhibition of Trichomonas foetus; assay type: functional, organism-based; outline: as §4
Saccharomyces cerevisiae [28] = assay: Antifungal activity against Saccharomyces cerevisiae, activity expressed as inhibitory zone (mm, diameter); QA is questionable activity; assay type: functional, organism-based; outline: as §1
Entamoeba histolytica [29] = assay: Antiprotozoal activity measured as the conc for >95% inhibition of Entamoeba histolytica,; assay type: functional, organism-based; outline: as §4
Entamoeba histolytica [30] = assay: Antiprotozoal activity measured as the conc for 95-[…]% inhibition of Entamoeba histolytica; assay type: functional, organism-based
Entamoeba histolytica [31] = assay: Antiprotozoal activity measured as the conc for 100% inhibition of Entamoeba histolytica,; assay type: functional, organism-based; outline: as §4
Entamoeba histolytica [32] = assay: Antiprotozoal activity measured as the conc for <[…]% inhibition of Entamoeba histolytica,; assay type: functional, organism-based
[33] = Saccharomyces cerevisiae, read-out: MIC
[34] = Epidermophyton floccosum, read-out: MIC
[35] = Candida albicans, read-out: MIC
[36] = Trichophyton benhamiae, read-out: MIC

Row | Structure (SMILES) | MIC (Epidermophyton floccosum [2]) [µg/mL] | MIC (Trichophyton benhamiae [6]) [µg/mL] | MIC (Saccharomyces cerevisiae [16]; [33]) [µg/mL] | MIC (Epidermophyton floccosum [18]; [34]) [µg/mL] | MIC (Candida albicans [19]; [35]) [µg/mL] | MIC (Trichophyton benhamiae [22]; [36]) [µg/mL] | Inhibitory zone (Saccharomyces cerevisiae [1]) [mm] | Inhibitory zone (Actinomyces israelii) [mm] | Inhibitory zone (Trichophyton benhamiae [3]) [mm] | Inhibitory zone (Epidermophyton floccosum [4]) [mm] | Inhibitory zone (Streptococcus pyogenes) [mm] | Inhibitory zone (Candida albicans [8]) [mm] | Concentration (Trichomonas vaginalis [9]) [µg/mL] | Inhibitory zone (Clostridium novyi) [mm] | Inhibitory zone (Bacteroides fragilis) [mm] | Concentration (Tritrichomonas suis [13]) [µg/mL] | Inhibitory zone (Cutibacterium acnes [14]) [mm] | Concentration (Trichomonas vaginalis [17]) [µg/mL] | Concentration (Trichomonas vaginalis [20]) [µg/mL] | Concentration (Tritrichomonas suis [25]) [µg/mL] | further results
1 | COc1ccc(C(C)[C@H]2NC[C@H](O)[C@H]2OC(C)=O)cc1 (some centres undefined) | > 32 | > 32 |  |  |  |  | 0 | 0 | 0 | 0 | 0 | 0 | 32 | 8 | 24 | 32 | 0 |  |  |  | MIC (Candida albicans [10]): > 32 µg/mL; Concentration (Entamoeba histolytica [15]): 32 µg/mL; MIC (Saccharomyces cerevisiae [12]): > 32 µg/mL
2 | CC(=O)O[C@@H]1[C@@H](O)CN[C@@H]1Cc1ccccc1 |  |  | 2 (≈ 8.5 µM) | 32 (≈ 136 µM) | 32 (≈ 136 µM) | 16 (≈ 68 µM) |  | 0 | 10 | 8 | 0 | 0 |  | 0 | 0 | 2 | 0 | 8 | 2 | 4 | Concentration (Tritrichomonas suis [27]): 16 µg/mL; Concentration (Entamoeba histolytica [21]): 16 µg/mL; Concentration (Trichomonas vaginalis [23]): 4 µg/mL; Concentration (Tritrichomonas suis [24]): 32 µg/mL; Concentration (Entamoeba histolytica [26]): 2 µg/mL; QA (Saccharomyces cerevisiae [28]): questionable activity
3 | Clc1ccccc1C(c1ccccc1)(c1ccccc1)n1ccnc1 [CLOTRIMAZOLE] |  |  |  |  |  |  |  |  |  |  |  |  | 4 |  |  |  |  | 32 | 8 |  | MIC (Saccharomyces cerevisiae [16]): 0.06 µg/mL (≈ 0.174 µM); MIC (Epidermophyton floccosum [18]): 0.06 µg/mL (≈ 0.174 µM); Concentration (Entamoeba histolytica [29]): 16 µg/mL; Concentration (Entamoeba histolytica [30]): 8 µg/mL; Concentration (Entamoeba histolytica [31]): 32 µg/mL; MIC (Candida albicans [19]): 4 µg/mL (≈ 11.6 µM); MIC (Trichophyton benhamiae [22]): 0.06 µg/mL (≈ 0.174 µM); Concentration (Entamoeba histolytica [32]): 4 µg/mL
4 | COc1ccc(C(c2ccccc2)[C@H]2NC[C@H](O)[C@H]2OC(C)=O)cc1 (some centres undefined) |  |  | > 32 | > 32 | > 32 | > 32 | 0 | 10 | 0 | 10 | 13 | 0 | 16 | 20 | 0 | 16 | 18 |  | 32 | 32 | Concentration (Entamoeba histolytica [15]): 32 µg/mL

Continued, in another order:

Row | MIC (Epidermophyton floccosum [2]) [µg/mL] | MIC (Trichophyton benhamiae [6]) [µg/mL] | MIC (Saccharomyces cerevisiae [16]; [33]) [µg/mL] | MIC (Epidermophyton floccosum [18]; [34]) [µg/mL] | MIC (Candida albicans [19]; [35]) [µg/mL] | MIC (Trichophyton benhamiae [22]; [36]) [µg/mL] | Structure (SMILES) | Inhibitory zone (Saccharomyces cerevisiae [1]) [mm] | Inhibitory zone (Actinomyces israelii) [mm] | Inhibitory zone (Trichophyton benhamiae [3]) [mm] | Inhibitory zone (Epidermophyton floccosum [4]) [mm] | Inhibitory zone (Streptococcus pyogenes) [mm] | Inhibitory zone (Candida albicans [8]) [mm] | Concentration (Trichomonas vaginalis [9]) [µg/mL] | Inhibitory zone (Clostridium novyi) [mm] | Inhibitory zone (Bacteroides fragilis) [mm] | Concentration (Tritrichomonas suis [13]) [µg/mL] | Inhibitory zone (Cutibacterium acnes [14]) [mm] | Concentration (Trichomonas vaginalis [17]) [µg/mL] | Concentration (Trichomonas vaginalis [20]) [µg/mL] | Concentration (Tritrichomonas suis [25]) [µg/mL] | further results
5 | > 32 | > 32 |  |  |  |  | COc1ccccc1C[C@H]1NC[C@H](O)[C@H]1OC(C)=O | 0 | 0 | 0 | 0 | 0 | 0 | 32 | 13 | 0 |  |  |  |  |  | Concentration (Trichomonas vaginalis [5]): 32 µg/mL; Inhibitory zone (Cutibacterium acnes [7]): Questionable activity; MIC (Candida albicans [10]): > 32 µg/mL; Concentration (Tritrichomonas suis [11]): 32 µg/mL; MIC (Saccharomyces cerevisiae [12]): > 32 µg/mL
6 |  |  | > 32 | > 32 | > 32 | > 32 | Cc1ncc([N+](=O)[O-])n1CCO [METRONIDAZOLE] |  | 0 | 0 | 8 | 0 | 0 | 0.06 | 25 | 20 | 0.12 | 0 | 0.5 | 0.12 | 0.25 | Concentration (Entamoeba histolytica [21]): 0.25 µg/mL; Concentration (Trichomonas vaginalis [23]): 0.25 µg/mL; Concentration (Tritrichomonas suis [24]): 0.5 µg/mL; Concentration (Entamoeba histolytica [26]): 0.12 µg/mL

— ChEMBL document CHEMBL1122441, “Structure-activity relationships of synthetic antibiotic analogues of anisomycin” (1983)
